Where “and” joins values, the source holds several entries; their conditions need not be identical. Equal entries are not always repeated.
Tests used:
Plasmodium berghei [1] = experiment: Antimalarial activity against Plasmodium berghei NK65 infected ICR mice (Mus musculus) as reduced parasitaemia at 5 mg/kg intraperitoneal dose on day 4; format: functional; design: scale not given: the % may be the effect or the level left
Outline: (§1)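 Peters' four-day suppressive test with P. berghei NK-65 (drug-sensitive) in groups of five ICR mice, dosed intraperitoneally once daily for 4 days. Parasitemia on day 4 is compared with untreated infected controls to give % suppression. Survival is followed after treatment as mean survival days, observed up to day 30.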

Mus musculus [2] = experiment: Effect on survival of Plasmodium berghei NK65 infected ICR mice (Mus musculus) assessed as mean survival days at 5 mg/kg, intraperitoneal after 4 days; format: functional
Outline: (§2)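 Peters' four-day suppressive test in groups of five ICR mice infected with drug-sensitive P. berghei NK-65. Compound given ip once daily for 4 days. Day-4 parasitemia compared with untreated controls to give % suppression. Mice observed after the end of treatment to record mean survival days and the number alive on day 30.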

Plasmodium falciparum = experiment: Antimalarial activity against chloroquine-resistant Plasmodium falciparum K1 after 48 hrs; format: functional, organism-based
[3] = Ratio of EC50 for rat L6 cells to EC50 for Plasmodium falciparum K1; format: functional
Outline: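 Selectivity index is the EC50 against rat skeletal myoblast L-6 cells divided by the in vitro EC50 against chloroquine-resistant P. falciparum K1, which was assayed by the Desjardins method.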

Mus musculus [4] = experiment: Survival of Plasmodium berghei NK65 infected ICR mice (Mus musculus) at 20 mg/kg, intraperitoneal after 4 days; format: functional; outline: as §2
Plasmodium berghei [5] = experiment: Antimalarial activity against Plasmodium berghei NK65 infected ICR mice (Mus musculus) as reduced parasitaemia after 20 mg/kg intraperitoneal dose on day 4; format: functional; design: scale not given: the % may be the effect or the level left; outline: as §1
Mus musculus [6] = experiment: Effect on survival of Plasmodium berghei NK65 infected ICR mice (Mus musculus) assessed as mean survival days at 10 mg/kg, intraperitoneal after 4 days; format: functional; outline: as §2
Plasmodium berghei [7] = experiment: Antimalarial activity against Plasmodium berghei NK65 infected ICR mice (Mus musculus) as reduced parasitaemia after 2.5 mg/kg intraperitoneal dose on day 4; format: functional; design: scale not given: the % may be the effect or the level left; outline: as §1
Mus musculus [8] = experiment: Effect on survival of Plasmodium berghei NK65 infected ICR mice (Mus musculus) assessed as mean survival days at 20 mg/kg, intraperitoneal after 4 days; format: functional; outline: as §2
Plasmodium berghei [9] = experiment: Antimalarial activity against Plasmodium berghei NK65 infected ICR mice (Mus musculus) as reduced parasitaemia on 10 mg/kg intraperitoneal dose on day 4; design: scale not given: the % may be the effect or the level left
Mus musculus [10] = experiment: Effect on survival of Plasmodium berghei NK65 infected ICR mice (Mus musculus) assessed as mean survival days at 2.5 mg/kg, intraperitoneal after 4 days; format: functional; outline: as §2
Plasmodium berghei [11] = experiment: Antimalarial activity against Plasmodium berghei NK65 infected ICR mice (Mus musculus) as reduced parasitaemia on 25 mg/kg/day oral dose after 4 days; design: scale not given: the % may be the effect or the level left
[12] = Oral bioavailability in Wistar rat at 10 mg/kg, po; format: ADME, organism-based; details: in vivo
Outline: (§3)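 Preliminary pharmacokinetics in Wistar rats given 10 mg kg^-1 as a saline solution, either intravenously or orally. Values are the average of three animals. Half-life is determined for each route, and oral bioavailability is obtained by comparing the oral and intravenous routes.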

[13] = Half life in Wistar rat at 10 mg/kg, po; format: ADME, organism-based; design: dose 10 mg/kg, route oral; details: in vivo; outline: as §3
Mus musculus [14] = experiment: Effect on survival of Plasmodium berghei NK65 infected ICR mice (Mus musculus) assessed as mean survival days at 50 mg/kg/day, oral after 4 days
Mus musculus [15] = experiment: Effect on survival of Plasmodium berghei NK65 infected ICR mice (Mus musculus) assessed as mean survival days at 12 times of 15 mg/kg/8hrs, oral
[16] = Half life in Wistar rat at 10 mg/kg, iv; format: ADME, organism-based; design: dose 10 mg/kg, route intravenous; details: in vivo; outline: as §3
Rattus norvegicus [17] = experiment: AUC (0-480 mins) in Wistar rat at 10 mg/kg, po; format: ADME, organism-based, Plasma; design: time < 8 hr, dose 10 mg/kg, route oral; details: in vivo, 8 h; outline: as §3
Plasmodium berghei [18] = experiment: Antimalarial activity against Plasmodium berghei NK65 infected ICR mice (Mus musculus) as reduced parasitaemia at 90 mg/kg/day oral dose after 4 days; design: scale not given: the % may be the effect or the level left
Mus musculus [19] = experiment: Effect on survival of Plasmodium berghei NK65 infected ICR mice (Mus musculus) assessed as mean survival days at 90 mg/kg/day, oral after 4 days
Mus musculus [20] = experiment: Effect on survival of Plasmodium berghei NK65 infected ICR mice (Mus musculus) assessed as mean survival days at 12 times of 30 mg/kg/8hrs, oral
Mus musculus [21] = experiment: Effect on survival of Plasmodium berghei NK65 infected ICR mice (Mus musculus) assessed as mean survival days at 25 mg/kg/day, oral after 4 days
Mus musculus [22] = experiment: Effect on survival of Plasmodium berghei NK65 infected ICR mice (Mus musculus) assessed as mean survival days at 100 mg/kg/day, oral after 1 day
Plasmodium berghei [23] = experiment: Antimalarial activity against Plasmodium berghei NK65 infected ICR mice (Mus musculus) as reduced parasitaemia at 50 mg/kg/day oral dose after 4 days; design: scale not given: the % may be the effect or the level left
Plasmodium berghei [24] = experiment: Antimalarial activity against Plasmodium berghei NK65 infected ICR mice (Mus musculus) as reduced parasitaemia after 12 oral doses of 30 mg/kg/8hrs; design: scale not given: the % may be the effect or the level left
Mus musculus [25] = experiment: Effect on survival of Plasmodium berghei NK65 infected ICR mice (Mus musculus) assessed as mean survival days at 100 mg/kg/day, oral after 4 days
Plasmodium berghei [26] = experiment: Antimalarial activity against Plasmodium berghei NK65 infected ICR mice (Mus musculus) as reduced parasitaemia at 100 mg/kg/day oral dose after 4 days; design: scale not given: the % may be the effect or the level left
Plasmodium berghei [27] = experiment: Antimalarial activity against Plasmodium berghei NK65 infected ICR mice (Mus musculus) as reduced parasitaemia on day 4 after 1 day at 100 mg/kg/day oral dose; design: scale not given: the % may be the effect or the level left
Plasmodium berghei [28] = experiment: Antimalarial activity against Plasmodium berghei NK65 infected ICR mice (Mus musculus) as reduced parasitaemia after 12 doses of 15 mg/kg/8hrs; format: functional; design: scale not given: the % may be the effect or the level left
Outline: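 Oral four-day suppressive test against P. berghei NK-65 in five ICR mice, using short-span dosing every 8 h for 12 doses in total. % parasitemia suppression on day 4 is calculated against untreated infected controls, and mean survival days and mice alive on day 30 are recorded.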

Rattus norvegicus [29] = experiment: AUC (0-480 mins) in Wistar rat at 10 mg/kg, iv; format: ADME, organism-based, Plasma; design: time < 8 hr, dose 10 mg/kg, route intravenous; details: in vivo, 8 h; outline: as §3
Plasmodium berghei [30] = experiment: Antimalarial activity against Plasmodium berghei NK65 infected ICR mice (Mus musculus) as reduced parasitaemia at 30 mg/kg intraperitoneal dose on day 4; format: functional; design: scale not given: the % may be the effect or the level left; outline: as §2
Mus musculus [31] = experiment: Effect on survival of Plasmodium berghei NK65 infected ICR mice (Mus musculus) assessed as mean survival days at 30 mg/kg, intraperitoneal after 4 days; format: functional; outline: as §2
[32] = Plasmodium falciparum, K1, 48 h

Structure (SMILES): CCN(C)c1ccc2nc3ccc(=[N+](C)C)cc-3oc2c1.[O-][Cl+3]([O-])([O-])[O-]
- Activity (Plasmodium berghei [1]): 71.7%
- Mean survival days (Mus musculus [2]): 6.7 days

Structure (SMILES): CN(C)c1ccc2nc3ccc(=[N+](C)C)cc-3oc2c1.[Cl-].[Cl][Zn][Cl]
- EC50 (Plasmodium falciparum; [32]): 12.6 nM
- Ratio [3]: 700
- Activity (Plasmodium berghei [1]): 17.1%
- Mean survival days (Mus musculus [2]): 5.6 days

Structure (SMILES): CCN(CC)c1ccc2nc3ccc(=[N+](C)C)cc-3oc2c1.[Cl-]
- Activity (Mus musculus [4]): 40%
- Activity (Plasmodium berghei [5]): 100%
- Mean survival days (Mus musculus [6]): 13 days
- Activity (Plasmodium berghei [7]): 58.7%
- Activity (Plasmodium berghei [1]): 85.3%
- Mean survival days (Mus musculus [8]): >17 days
- Mean survival days (Mus musculus [2]): 10 days
- Activity (Plasmodium berghei [9]): 99.9%
- Mean survival days (Mus musculus [10]): 7.8 days

Structure (SMILES): CN(C)c1ccc2nc3ccc(=[N+](C)C)cc-3oc2c1.[O-][Cl+3]([O-])([O-])[O-]
- Activity (Plasmodium berghei [1]): 45.9%
- Mean survival days (Mus musculus [2]): 6.7 days

Structure (SMILES): CCN(CC)c1ccc2nc3ccc(=[N+](C)C)cc-3oc2c1.[O-][Cl+3]([O-])([O-])[O-]
- Activity (Plasmodium berghei [1]): 77%
- Mean survival days (Mus musculus [2]): 9.4 days

Structure (SMILES): CN(C)c1cc(O)c2nc3ccc(=[N+](C)C)cc-3oc2c1.[Cl-]
- Activity (Plasmodium berghei [1]): 4.2%
- Mean survival days (Mus musculus [2]): 5.3 days

Structure (SMILES): CCN(CC)c1ccc2nc3ccc(N(CC)CC)cc3[o+]c2c1.[Cl-]
- EC50 (Plasmodium falciparum): 2.8 nM
- EC50 (Plasmodium falciparum; [32]): 4.7 nM
- Activity (Plasmodium berghei [11]): 82.3%
- Ratio [3]: 830 and 2400
- bioavailability [12]: 96.3%
- half-life [13]: 59.2 min
- Mean survival days (Mus musculus [14]): 14 days
- Activity (Plasmodium berghei [5]): 95.8%
- Mean survival days (Mus musculus [15]): 14 days
- half-life [16]: 5.8 min
- AUC (Rattus norvegicus [17]): 690 ng·h/mL
- Activity (Plasmodium berghei [18]): 100%
- Mean survival days (Mus musculus [19]): >24 days
- Mean survival days (Mus musculus [20]): >13 days
- Mean survival days (Mus musculus [21]): 7.6 days
- Mean survival days (Mus musculus [22]): 13 days
- Mean survival days (Mus musculus [6]): >11 days
- Activity (Plasmodium berghei [23]): 98.6%
- Activity (Plasmodium berghei [24]): 100%
- Mean survival days (Mus musculus [25]): >28 days
- Activity (Plasmodium berghei [7]): 30.5%
- Activity (Plasmodium berghei [1]; 5 mg/kg): 80.6% and 46.3%
- Activity (Plasmodium berghei [26]): 100%
- Activity (Plasmodium berghei [27]): 100%
- Mean survival days (Mus musculus [8]): >14 days
- Activity (Plasmodium berghei [28]): 100%
- AUC (Rattus norvegicus [29]): 717 ng·h/mL
- Activity (Plasmodium berghei [9]): 80.4%

Structure (SMILES): CCCCN(CCCC)c1ccc2nc3ccc(=[N+](CC)CC)cc-3oc2c1.[Cl-]
- EC50 (Plasmodium falciparum; [32]): 2.4 nM
- Ratio [3]: 350
- Activity (Plasmodium berghei [1]): 83.1%
- Mean survival days (Mus musculus [2]): 16 days

Structure (SMILES): CCCCN(CCCC)c1ccc2nc3ccc(=[N+](C)C)cc-3oc2c1.[O-][Cl+3]([O-])([O-])[O-]
- Activity (Plasmodium berghei [1]): 90.3%
- Mean survival days (Mus musculus [2]): 11.4 days

Structure (SMILES): CN1CCN(c2cc(OC(=O)C(C)(C)C)c3nc4ccc(=[N+](C)C)cc-4oc3c2)CC1.[Cl-]
- EC50 (Plasmodium falciparum; [32]): 270 nM
- Ratio [3]: 160
- Activity (Plasmodium berghei [1]): 19.9%
- Mean survival days (Mus musculus [2]): 5.4 days

Structure (SMILES): CN1CCN(c2cc(O)c3nc4ccc(=[N+](C)C)cc-4oc3c2)CC1.[Cl-]
- EC50 (Plasmodium falciparum; [32]): 200 nM
- Ratio [3]: 440
- Activity (Plasmodium berghei [1]): 17.4%
- Mean survival days (Mus musculus [2]): 5.3 days

Structure (SMILES): C[N+](C)=c1ccc2nc3ccc(N4CCNCC4)cc3oc-2c1.[Cl-]
- EC50 (Plasmodium falciparum; [32]): 28 nM
- Ratio [3]: 2300
- Activity (Plasmodium berghei [5]): 98.1%
- Activity (Plasmodium berghei [30]): 100%
- Mean survival days (Mus musculus [6]): 7.4 days
- Mean survival days (Mus musculus [25]): 17 days
- Mean survival days (Mus musculus [31]): 16.4 days
- Activity (Plasmodium berghei [1]): 54.8%
- Activity (Plasmodium berghei [26]): 100%
- Mean survival days (Mus musculus [8]): 17.6 days
- Mean survival days (Mus musculus [2]): 6 days
- Activity (Plasmodium berghei [9]): 78.5%

Structure (SMILES): CCN(CC)CCCC(C)Nc1ccnc2cc(Cl)ccc12 (centres undefined) [CHLOROQUINE]
- EC50 (Plasmodium falciparum; [32]): 1500 nM
- Ratio [3]: 32
- Mean survival days (Mus musculus [6]): 22.7 days
- Activity (Plasmodium berghei [9]): 90.6%

Source: ChEMBL document CHEMBL1139866, “Synthesis and antimalarial property of orally active phenoxazinium salts” (J Med Chem, 2007)
